Source: ChEMBL document CHEMBL1158122, “Anti-inflammatory, anti-tumor-promoting, and cytotoxic activities of constituents of marigold (Calendula officinalis) flowers” (J Nat Prod, 2006)

Columns and labels:
NCI-H23 = assay: Cytotoxicity against human NCI-H23 cells after 48 hrs by SRB assay; type: functional; conditions: NCI-H23, 48 h
SF-295 = assay: Cytotoxicity against human SF-295 cells after 48 hrs by SRB assay; type: functional; conditions: SF-295, 48 h
ACHN = assay: Cytotoxicity against human ACHN cells after 48 hrs by SRB assay; type: functional
NCI-H322M = assay: Cytotoxicity against human NCI-H322M cells after 48 hrs by SRB assay; type: functional
SNB-19 = assay: Cytotoxicity against human SNB-19 cells after 48 hrs by SRB assay; type: functional; conditions: SNB-19, 48 h
BT-549 = assay: Cytotoxicity against human BT-549 cells after 48 hrs by SRB assay; type: functional; conditions: BT-549, 48 h
SK-MEL-5 = assay: Cytotoxicity against human SK-MEL-5 cells after 48 hrs by SRB assay; type: functional; conditions: SK-MEL-5, 48 h
[1] = Cytotoxicity against human Hs 578T cells after 48 hrs by SRB assay; type: functional
EKVX = assay: Cytotoxicity against human EKVX cells after 48 hrs by SRB assay; type: functional
Raji [2] = assay: Inhibition of TPA-induced EBV-early antigen activation in human Raji cells at 100 molar ratio relative to TPA; type: cell-based; parameters: scale not given: the % may be the effect or the level left; conditions: human gammaherpesvirus 4
T47D = assay: Cytotoxicity against human T47D cells after 48 hrs by SRB assay; type: functional
Method in brief: (§1)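 Tested in the NCI panel of 60 human tumour cell lines covering lung, colon, melanoma, renal, ovarian, breast and leukaemia. At least five concentrations were run in 10-fold dilutions starting from 10^-4 M. Exposure was continuous for 48 h. Growth or viability was estimated by sulforhodamine B protein staining, and GI50 values were reported.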

MDA-MB-231 = assay: Cytotoxicity against human MDA-MB-231 cells after 48 hrs by SRB assay; type: functional; conditions: MDA-MB-231, 48 h
NCI-H226 = assay: Cytotoxicity against human NCI-H226 cells after 48 hrs by SRB assay; type: functional; conditions: NCI-H226, 48 h
RXF 393 = assay: Cytotoxicity against human […] cells after 48 hrs by SRB assay; type: functional; conditions: RXF 393, 48 h
MCF7 = assay: Cytotoxicity against human MCF7 cells after 48 hrs by SRB assay; type: functional; conditions: MCF7, 48 h
IGROV-1 = assay: Cytotoxicity against human IGROV1 cells after 48 hrs by SRB assay; type: functional; conditions: IGROV-1, 48 h
786-0 = assay: Cytotoxicity against human 786-0 cells after 48 hrs by SRB assay; type: functional; conditions: 786-0, 48 h
SW-620 = assay: Cytotoxicity against human SW620 cells after 48 hrs by SRB assay; type: functional; conditions: SW-620, 48 h
PC-3 = assay: Cytotoxicity against human PC-3 cells after 48 hrs by SRB assay; type: functional; conditions: PC-3, 48 h
HOP-62 = assay: Cytotoxicity against human HOP-62 cells after 48 hrs by SRB assay; type: functional; conditions: HOP-62, 48 h
UACC-257 = assay: Cytotoxicity against human UACC-257 cells after 48 hrs by SRB assay; type: functional; conditions: UACC-257, 48 h; method in brief: as §1
[3] = Cytotoxicity against human HCT 116 cells after 48 hrs by SRB assay; type: functional; conditions: HCT-116, 48 h
[4] = Inhibition of TPA-induced EBV-early antigen activation in human Raji cells relative to TPA; type: cell-based, human gammaherpesvirus 4
MDA-MB-435 = assay: Cytotoxicity against human MDA-MB-435 cells after 48 hrs by SRB assay; type: functional; conditions: MDA-MB-435, 48 h
SF-268 = assay: Cytotoxicity against human SF-268 cells after 48 hrs by SRB assay; type: functional; conditions: SF-268, 48 h
Raji [5] = assay: Inhibition of TPA-induced EBV-early antigen activation in human Raji cells at 10 molar ratio relative to TPA; type: cell-based; parameters: scale not given: the % may be the effect or the level left; conditions: human gammaherpesvirus 4
K562 = assay: Cytotoxicity against human K-562 cells after 48 hrs by SRB assay; type: functional; conditions: K562, 48 h
UO-31 = assay: Cytotoxicity against human UO-31 cells after 48 hrs by SRB assay; type: functional; conditions: UO-31, 48 h; method in brief: as §1
LOX IMVI = assay: Cytotoxicity against human LOX IMVI cells after 48 hrs by SRB assay; type: functional
UACC-62 = assay: Cytotoxicity against human UACC-62 cells after 48 hrs by SRB assay; type: functional; conditions: UACC-62, 48 h; method in brief: as §1
OVCAR-8 = assay: Cytotoxicity against human OVCAR8 cells after 48 hrs by SRB assay; type: functional; conditions: OVCAR-8, 48 h
NCI-H522 = assay: Cytotoxicity against human NCI-H522 cells after 48 hrs by SRB assay; type: functional; conditions: NCI-H522, 48 h
[6] = Cytotoxicity against human Raji cells assessed as cell viability at 100 molar ratio; type: cell-based; conditions: read-out: Activity
Method in brief: (§2)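 Raji cells were treated with 32 pmol TPA to induce EBV early antigen activation. The test agent was added at 10, 100, 500 or 1000 mol ratio relative to TPA, and Raji cell viability was measured alongside EA activation.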

[7] = Cytotoxicity against human Raji cells assessed as cell viability at 10 molar ratio; type: cell-based; conditions: read-out: Activity; method in brief: as §2
SK-MEL-2 = assay: Cytotoxicity against human SK-MEL-2 cells after 48 hrs by SRB assay; type: functional; conditions: SK-MEL-2, 48 h
SN12C = assay: Cytotoxicity against human SN12C cells after 48 hrs by SRB assay; type: functional
HCT-15 = assay: Cytotoxicity against human HCT-15 cells after 48 hrs by SRB assay; type: functional; conditions: HCT-15, 48 h
NCI/ADR-RES = assay: Cytotoxicity against human NCI/ADR-RES cells after 48 hrs by SRB assay; type: functional
Raji [8] = assay: Inhibition of TPA-induced EBV-early antigen activation in human Raji cells at 1000 molar ratio relative to TPA; type: cell-based; parameters: scale not given: the % may be the effect or the level left; conditions: human gammaherpesvirus 4
[9] = Cytotoxicity against human SK MEL28 cells after 48 hrs by SRB assay; type: functional; conditions: SK-MEL-28, 48 h
A549 = assay: Cytotoxicity against human A549 cells after 48 hrs by SRB assay; type: functional; conditions: A549, 48 h
HL-60 = assay: Cytotoxicity against human HL-60 cells after 48 hrs by SRB assay; type: functional; conditions: HL-60, 48 h
HCC 2998 = assay: Cytotoxicity against human HCC2998 cells after 48 hrs by SRB assay; type: functional; conditions: HCC 2998, 48 h
Raji [10] = assay: Inhibition of TPA-induced EBV-early antigen activation in human Raji cells at 500 molar ratio relative to TPA; type: cell-based; parameters: scale not given: the % may be the effect or the level left; conditions: human gammaherpesvirus 4
Malme-3M = assay: Cytotoxicity against human MALME-3M cells after 48 hrs by SRB assay; type: functional
[11] = Cytotoxicity against human Raji cells assessed as cell viability at 500 molar ratio; type: cell-based; conditions: read-out: Activity; method in brief: as §2
[12] = Cytotoxicity against human Raji cells assessed as cell viability at 1000 molar ratio; type: cell-based; conditions: read-out: Activity; method in brief: as §2
TK-10 = assay: Cytotoxicity against human TK-10 cells after 48 hrs by SRB assay; type: functional; conditions: TK-10, 48 h; method in brief: as §1
NCI-H460 = assay: Cytotoxicity against human NCI-H460 cells after 48 hrs by SRB assay; type: functional; conditions: NCI-H460, 48 h
CAKI-1 = assay: Cytotoxicity against human Caki-1 cells after 48 hrs by SRB assay; type: functional; conditions: CAKI-1, 48 h
COLO 205 = assay: Cytotoxicity against human COLO205 cells after 48 hrs by SRB assay; type: functional; conditions: COLO 205, 48 h
Mus musculus = assay: Antiinflammatory activity against TPA-induced ear edema in mouse; type: functional
Method in brief: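 Specific-pathogen-free female ICR mice were housed five per cage at 24 ± 2 °C. Inflammation was induced on the ear with TPA at 1 µg/ear, and the test agent was applied per ear. Ear edema inhibition was expressed as ID50 in mg per ear.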

KM12 = assay: Cytotoxicity against human KM12 cells after 48 hrs by SRB assay; type: functional; conditions: KM12, 48 h
OVCAR-5 = assay: Cytotoxicity against human OVCAR5 cells after 48 hrs by SRB assay; type: functional; conditions: OVCAR-5, 48 h
MOLT-4 = assay: Cytotoxicity against human MOLT-4 cells after 48 hrs by SRB assay; type: functional; conditions: MOLT-4, 48 h
OVCAR-3 = assay: Cytotoxicity against human OVCAR-3 cells after 48 hrs by SRB assay; type: functional; conditions: OVCAR-3, 48 h
HOP-92 = assay: Cytotoxicity against human HOP-92 cells after 48 hrs by SRB assay; type: functional; conditions: HOP-92, 48 h
HT-29 = assay: Cytotoxicity against human HT-29 cells after 48 hrs by SRB assay; type: functional; conditions: HT-29, 48 h

CCCCOC(=O)[C@H]1O[C@@H](O[C@H]2CC[C@]3(C)[C@H]4CC=C5[C@@H]6CC(C)(C)CC[C@]6(C(=O)O)CC[C@@]5(C)[C@]4(C)CC[C@H]3C2(C)C)[C@H](O[C@@H]2O[C@H](CO)[C@@H](O)[C@H](O)[C@H]2O)[C@@H](O[C@@H]2O[C@H](CO)[C@H](O)[C@H](O)[C@H]2O)[C@@H]1O
GI50 (NCI-H23): 22.8 µM | GI50 (SF-295): 26 µM | GI50 (ACHN): 20.6 µM | GI50 (NCI-H322M): 19 µM | GI50 (SNB-19): 22.5 µM | GI50 (BT-549): 21.5 µM | GI50 (SK-MEL-5): 33.1 µM | GI50 [1]: 38 µM | GI50 (EKVX): 24.4 µM | Activity (Raji [2]): 71% | GI50 (T47D): 48 µM | GI50 (MDA-MB-231): 14.5 µM | GI50 (NCI-H226): 29.2 µM | GI50 (RXF 393): 58.5 µM | GI50 (MCF7): 38.4 µM | GI50 (IGROV-1): > 100 µM | GI50 (786-0): 26.2 µM | GI50 (SW-620): 36.6 µM | GI50 (PC-3): 34.7 µM | GI50 (HOP-62): 19.4 µM | GI50 (UACC-257): 26.2 µM | GI50 [3]: 20.6 µM | IC50 [4]: 473 molar ratio | GI50 (MDA-MB-435): 30.6 µM | GI50 (SF-268): 27.7 µM | Activity (Raji [5]): 100% | GI50 (K562): 23.2 µM | GI50 (UO-31): 49.2 µM | GI50 (LOX IMVI): 18 µM | GI50 (UACC-62): 20.9 µM | GI50 (OVCAR-8): 66.8 µM | GI50 (NCI-H522): 43.9 µM | viability at 100 molar ratio [6]: > 80% | viability at 10 molar ratio [7]: > 80% | GI50 (SK-MEL-2): 40.9 µM | GI50 (SN12C): 21.8 µM | GI50 (HCT-15): 20.9 µM | GI50 (NCI/ADR-RES): 74 µM | Activity (Raji [8]): 11% | GI50 [9]: 26.7 µM | GI50 (A549): 34.1 µM | GI50 (HL-60): 22.3 µM | GI50 (HCC 2998): 21.8 µM | Activity (Raji [10]): 49.3% | GI50 (Malme-3M): 17.8 µM | viability at 500 molar ratio [11]: > 80% | viability at 1000 molar ratio [12]: 70% | GI50 (TK-10): 33.3 µM | GI50 (NCI-H460): 33.3 µM | GI50 (CAKI-1): 33.4 µM | GI50 (COLO 205): 20.1 µM | ID50 (Mus musculus): 0.06 mg | GI50 (KM12): 30.8 µM | GI50 (OVCAR-5): 28.8 µM | GI50 (MOLT-4): 7.77 µM | GI50 (OVCAR-3): > 100 µM | GI50 (HOP-92): 33.2 µM | GI50 (HT-29): 34.2 µM
